Screening data (PubChem)
A selection: hits, their analogues and other compounds. The true share with any hit is near 4.9%.
APP 5'UTR act = activators of APP 5'UTR luciferase reporter, primary screen, SH-SY5Y cells; SH-SY5Y APP 5'UTR luciferase reporter, luminescence; zero percent = DMSO vehicle wells; activation, % at 2 µM; hit rate 1% among 190,000; AID 1276, 2008;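 active = activation above a set limit, based on mean plus 3 SD of controls, cut at about 140% in these data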
NF-kB neuron act = activators of NF-kB expression in neurons, primary screen, cell-based, HTS | human neuronal cells, NF-kB reporter expression; hits give high values | fold change at 12.5 µM | hit rate 1.6% among 190,000 | AID 1239, 2008; in the data active = fold change above about 3.3
STAT3 inh = IL-6 driven STAT3 reporter inhibitors, primary screen, U3A cells, luciferase, luminescence, MLSCN library | IL-6 STAT3-luciferase reporter; host cell line lacks STAT1 | inhibition, % at 5.5 µM | hit rate 0.89% among 190,000;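 active = inhibition above the mean inhibition across all screened compounds plus 3 SD, cut at about 44% in these data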
STAT1 inh = STAT1 signaling inhibitors, primary screen, cell-based, HTS, luciferase reporter. NIH 3T3 STAT1-luciferase reporter, IFN-gamma, luminescence. inhibition, % at 5.5 µM. hit rate 0.35% among 200,000. AID 920, 2007;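 active = inhibition above a set limit, the mean inhibition across all tested compounds plus 3 SD, cut at about 34% in these data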
STAT1 activator = STAT1 signaling activators, primary screen, cell-based, HTS, luciferase reporter; hit rate 2.6% among 200,000; activation (% of control), % at 5.5 µM; NIH 3T3 STAT1-luciferase reporter, IFN-gamma, luminescence; 100% = IFN-gamma alone, no compound;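 active = activation above the screen-wide mean activation plus 3 SD, cut at about 130% in these data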
STAT3 activator = IL-6 driven STAT3 reporter potentiators, primary screen, U3A cells, luciferase, luminescence, MLSCN library. hit rate 0.91% among 190,000. IL-6 STAT3-luciferase reporter; 100% = signal with IL-6 EC80 alone. AID 871, 2007. activation (% of control), % at 5.6 µM;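 active = activation above the screen-wide mean of compound activation plus 3 SD, cut at about 130% in these data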
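Detection: reporter luminescence signal / Assay system: STAT1-lacking human U3A cells, STAT3 luciferase reporter / Incubation: compound pre-incubation 1 h before IL-6, then 6 h stimulation at 37 °C / Control set: IL-6-only high control / Read-out: % activation relative to IL-6 control / Probe or stimulus: Interleukin-6, 33 ng/mL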
Each line names hits and unclear results; the compound was inactive in the other large screens.

C=CCNc1nc(N2CCCCC2)c(C#N)c2c1CN(Cc1ccccc1)CC2	NF-kB neuron act 4.7
Cc1ccnc(SCC(=O)c2ccc(Br)cc2)c1C#N	STAT1 activator 146
CC(=O)Nc1cccc(/C(C)=N/NC(=O)c2cccs2)c1	STAT1 activator 140.2
CCC(CC)NC(=O)CCCSc1nc2ccccc2[nH]1	none
COc1ccc(-n2cnc3ccccc32)cc1	none
CC(C)(C)OC(=O)CN1C(=O)C(Sc2n[nH]c(-c3ccccc3)n2)CCc2ccccc21 (stereo unspecified)	none
Cc1nc2cc(NC(=O)CCS(=O)(=O)c3ccccc3)ccc2s1	STAT1 activator 150.2
CCC(=O)Oc1ccc(C(=O)Nc2ccc([N+](=O)[O-])cc2)cc1	STAT1 activator 134
COc1ccc(CCn2c(=O)c3cccnc3n(Cc3cccc([N+](=O)[O-])c3)c2=O)cc1OC	none
CCOCCCNC(=O)C(NC(=O)Cc1cccs1)c1ccccc1 (stereo unspecified)	none
Cc1ccc(C(=O)N/N=C/c2ccc([N+](=O)[O-])s2)cc1	STAT3 inh 76, STAT1 inh 80
Cc1ccc(SCn2nnc3ccccc3c2=O)c(C)c1	STAT1 activator 141
COC(=O)c1cc(-c2cccs2)[nH]n1	none
CCC(C)(C)C1CCc2nc3ccccc3c(C(=O)OC(C)C(=O)Nc3c(C)n(C)n(-c4ccccc4)c3=O)c2C1 (stereo unspecified)	none
CC(C)N(CCNCC(O)COc1ccc(C(C)(C)c2ccccc2)cc1)C(C)C (stereo unspecified)	none
O=C(Nc1ccccc1C(=O)N1CCOCC1)c1ccc(F)cc1	none
COc1cnc(SCc2ccc(Cl)cc2)nc1Cl	none (no result: APP 5'UTR act)
CCN1CCc2nc(NC(=O)c3ccccc3)sc2C1	STAT1 activator 147
COc1ccc(C2=NN(C3=NN=C(N)Cc4ncnn43)C(O)(C(F)(F)F)C2)cc1 (stereo unspecified)	none
CSc1nc(-c2ccccc2)[nH]c(=S)c1C(C)=O	STAT3 activator 133
COC(=O)Cn1c(C)nc2ccccc21	none
O=c1oc2cc(Br)ccc2n1CSC1=NCCS1	NF-kB neuron act 7.66
COc1ccc(C(=O)NC(=S)N2CCCc3ccccc32)cc1OC	none
CC(C)(C)c1ccc(/C=N/Nc2ccc(C(=O)O)cc2)cc1	NF-kB neuron act 4.5, STAT3 inh 88, STAT1 inh 74
CCc1ccccc1NC(=O)CN(C)C(=O)CSc1nn(-c2ccc(F)cc2)c(=S)s1	none
Cc1cccc(C)c1NC(=O)COc1cccc(/C=N/NC(=O)C(=O)NCc2ccccc2)c1	none
CC(=O)NC(Cc1ccccc1C)C(=O)NC1CCN(c2ncccc2[N+](=O)[O-])CC1 (stereo unspecified)	none
CCOc1ccc(/C=N/n2c(SC)nnc2-c2ccccc2)cc1OCC	NF-kB neuron act 5.5
Cn1cccc1C1Nc2ccccc2NC2=C1C(=O)CC(C)(C)C2 (stereo unspecified)	APP 5'UTR act 139
CCN(C1CCCCC1)S(=O)(=O)c1ccc(S(=O)(=O)NCCc2ccncc2)cc1	none
CN(CC(=O)Nc1ccccc1Sc1ccccc1)C1CCCCC1	none
Cc1cccc(/N=C/c2nc(-c3ccccc3Br)oc2O)n1	none
Cc1ccc(NC(=O)c2ccc(OC(=S)N3CCOCC3)cc2)cc1	STAT1 activator 130.7
Cc1ccc(NC(=O)c2ccc(OCC3CCCO3)cc2)cc1 (stereo unspecified)	NF-kB neuron act 3.4, STAT1 activator 136
COc1ccc(-n2c(C)cc(/C=C(\C#N)C(=O)NCc3ccco3)c2C)cc1	none
N/C(=N\OC(=O)c1cc(Br)ccc1Cl)c1ccccn1	APP 5'UTR act 180, NF-kB neuron act 6
COCCNC(=S)N1CCCC(CO)C1 (stereo unspecified)	none
N#CC(C#N)=C1C=CC=CN1/C(=C\c1ccccc1Cl)C(=O)c1ccccc1	STAT1 inh 35.1
O=C(Nc1ccc(Cl)c([N+](=O)[O-])c1)ONC1=NCCCCC1	none
CCC(=O)Nc1ccc(C(=O)OCc2ccccc2)cc1	STAT1 activator 132.5
Oc1ccc(N=C/C=C/c2ccc(Br)cc2)cc1-c1nc2ccccc2s1	none
COc1ccc(-c2cc(=O)c3c(O)c(OC)c(O)cc3o2)cc1	APP 5'UTR act 152, NF-kB neuron act 9 (no result: STAT3 inh, STAT3 activator)
Nc1nc(CSC(=S)N2CCCCC2)nc(Nc2ccccc2)n1	STAT1 activator 136
CN(Cc1ccc(-n2cccn2)cc1)Cc1nc(-c2cnccn2)no1	none
CC(O)c1nc2ccccc2n1CC(=O)Nc1ccc(F)cc1Cl (stereo unspecified)	none
Cc1ccc(C)c(NC(=S)c2ccc3ccccc3n2)c1	STAT1 activator 129.2, STAT3 activator 154.5
CCCCCCn1c(Br)nc2c1c(=O)n(C)c(=O)n2C	none
Clc1ccc(-c2nnc(-c3ccco3)o2)cc1	STAT1 activator 144
O=C(CN1C(=O)COc2ccc(S(=O)(=O)N3CCCC3)cc21)NC1CCCCCCC1	none
Cc1ccc(-c2nc(-c3cccnc3)no2)c(C)c1	APP 5'UTR act 144, NF-kB neuron act 4.8, STAT1 activator 147
O=C(Nc1ccccn1)c1ccc([N+](=O)[O-])o1	NF-kB neuron act 4.3
CCOC(=O)c1ccc(NC(=O)/C=C/c2cccs2)cc1	STAT1 activator 143
Cn1c(NCc2ccc(Cl)cc2)nc2ccccc21	STAT1 activator 136.1
CCCSc1nsc(NC(=O)CC)n1	NF-kB neuron act 3.72, STAT1 activator 129.7
Cc1cc(C)cc(C(=O)Nc2ccc(N3CCCC3)cc2)c1	APP 5'UTR act 146, STAT1 activator 151
CC(=O)n1nc(-c2ccccc2)nc1NCc1ccc(N(C)C)cc1	STAT1 activator 142
COCCNC(=O)CCSc1nc(-c2ccc(OC)cc2)cc(C(F)(F)F)n1	none
CCN(CC)S(=O)(=O)c1ccc2c(c1)c(=O)c(C(=O)NCc1ccco1)cn2C	none
O=C(CCc1ccccc1)Nc1ccccc1	none
CCOC(=O)C1=C(C)N=c2s/c(=C/c3ccccc3)c(=O)n2C1c1ccc(OC)c(OC)c1 (stereo unspecified)	none
COC(=O)c1sccc1NC(=O)Cn1nnc(-c2ccccc2C)n1	none
COC(=O)c1cccc(NC(=O)c2onc3c2CCCC3)c1	NF-kB neuron act 10.4, STAT1 activator 149.6
N#Cc1c(/N=C/c2cc(Br)cs2)sc2c1CCC2	none (no result: NF-kB neuron act)
CC(C)NC(=O)NC(=O)COC(=O)C1(C)CC1(Cl)Cl (stereo unspecified)	none
O=C(COC(=O)c1ncc(Cl)c(Cl)c1Cl)Nc1ccccc1OC(F)F	STAT3 activator 134
O=C(NC1=NCCS1)c1sc2cc(Cl)cc(Cl)c2c1Cl	none
CC(C)(CNC(=S)NCCc1ccccc1)CNC(=S)NCCc1ccccc1	none
CCCn1c(C)cc(C(=O)CSc2nc3ccccc3c(=O)n2Cc2ccco2)c1C	none
CC(C)c1ccc2c(c1)C(c1ccc(N3CCOCC3)cc1)=NNC(c1cccs1)=N2	none
CCOC(=O)c1c(C)[nH]c(C(=O)Nc2ccc(NC(C)=O)cc2)c1C	none
